This is an account of results in ChEMBL document CHEMBL1250520, “Antitumor agents. 280. Multidrug resistance-selective desmosdumotin B analogues” (2010).

As usually defined, the GI50 is the concentration that inhibits growth by half.

The test system of assay [1] is Hep 3B2. Put plainly: Selectivity ratio of GI50 for human Hep3B cells to ED50 vincristine-resistant Hep3B cells. The assay is classed as functional.
Assay [2] has as its system KBVIN. Briefly: Inhibition of Pgp efflux pump in human KBVIN cells by calcein AM assay. The assay is classed as cell-based. Summed up:
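KB-VIN cells, 10,000 per well, were grown 24 h in RPMI-1640 with 5% FBS. They were preincubated with compounds for 30 min at 37°C, then given fresh medium with 1 µM calcein-AM plus compounds for 30 min at 37°C in the dark. After cold PBS wash and hypotonic Tris-HCl lysis, fluorescence was read at Ex 494/Em 517 nm. Data pooled from two or more independent experiments.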

Assay [3] has as its system KB. Put plainly: Anticancer activity against human KB cells after 3 days by SRB assay. The following applies: 72 h, read-out: ED50 (the source's name). The assay is classed as functional. Summed up: (§1)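 Cells seeded at 1500–7500 per well, compounds added from DMSO-diluted stock, grown 3 days in RPMI-1640 with 25mM HEPES, 0.25% sodium bicarbonate, 10% FBS and kanamycin. Attached cells fixed in cold 50% TCA, stained with 0.4% sulforhodamine B, absorbance read at 562 nm after dye solubilization. ED50 is the 50% growth-reduction concentration, averaged from at least three independent determinations.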

Assay [4] is described as follows: Anticancer activity against human KBVIN cells after 3 days by SRB assay. The assay is classed as functional. The following applies: 72 h, read-out: ED50 (the source's name). In a few lines:
as §1
Background: In SRB staining, fixed cells bind dye roughly in proportion to their protein.

Assay [5] in a line: Selectivity ratio of ED50 for human KB cells to ED50 for human KBVIN cells. The assay is classed as functional. Summed up: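 Ratio of KB ED50 to KB-VIN ED50. Both values come from a 3-day sulforhodamine B assay with absorbance read at 562 nm. Cells were seeded at 1500–7500 per well and dosed from DMSO-diluted stock. Each ED50 is the mean of at least three independent determinations.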

Assay [6] can be described thus: Anticancer activity against human Hep3B cells after 3 days by SRB assay. The assay is classed as functional, Hep 3B2. The following applies: 72 h.
A short description of assay [7]: Anticancer activity against vincristine-resistant human Hep3B cells after 3 days by SRB assay. The assay is classed as functional, Hep 3B2. Particulars: 72 h.
For assay [8], the system named is KBVIN. Put plainly: Induction of apoptosis in human KBVIN cells assessed as DNA fragmentation after 1 days by ELISA. The assay is classed as functional, cell-based. Summed up:
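Apoptosis in KB-VIN cells, including co-treatment with verapamil, read out by a Cell Death Detection ELISA PLUS kit.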
For orientation: An ELISA detects its analyte on a solid surface through an enzyme-linked reagent.

Activity calls are given as the source filed them. The calls are words filed in the database; no cut-off is given here. Bounds are passed on as bounds.

Regarding `CCC1=C(O)c2c(oc(-c3ccc(C)cc3)cc2=O)C(CC)(CC)C1=O` [6,8,8-TRIETHYL-4-METHYL DESMOSDUMOTIN B], the RatioGI50 in assay [1] was 21. In addition, the inhibition result in assay [2] is “Active”. Besides, the EC50 in assay [3] was 39.2 µM; in assay [4], 80 nM. For the same compound, in assay [5], the “Ratio ED50” value came to 460. The GI50 turned out to be 7.31 µM in assay [6] and 350 nM in assay [7].

With `CCC1=C(O)c2c(oc(-c3ccccc3)cc2=O)C(CC)(CC)C1=O` [6,8,8-TRIETHYL DESMOSDUMOTIN B], the RatioGI50 in assay [1] was 30. In addition, the inhibition result in assay [2] was “inactive”. Further, in assay [8], the outcome was Active. Further, the results for the EC50 in assay [3] and in assay [4] were > 237 µM and 1070 nM, respectively. Also, the “Ratio ED50” value in assay [5] was >221. The values for the GI50 in assay [6] and in assay [7] were 47.6 µM and 1570 nM, respectively.

In the case of `CC(=O)O[C@H]1C(=O)[C@@]2(C)[C@H]([C@H](OC(=O)c3ccccc3)[C@]3(O)C[C@H](OC(=O)[C@H](O)[C@@H](NC(=O)c4ccccc4)c4ccccc4)C(C)=C1C3(C)C)[C@]1(OC(C)=O)CO[C@@H]1C[C@@H]2O` [PACLITAXEL], the GI50 in assay [6] was 0.0004 µM; in assay [7], 16200 nM.

Regarding `CCC1=C(O)c2c(oc(-c3ccc(CC)cc3)cc2=O)C(CC)(CC)C1=O` [6,8,8-TRIETHYL-4-ETHYL DESMOSDUMOTIN B], the RatioGI50 in assay [1] worked out at 8.5. In addition, the inhibition result in assay [2] is “Active”. For the same compound, the results for the EC50 in assay [3] and in assay [4] were 21.9 µM and 70 nM, respectively. Moreover, the “Ratio ED50” value in assay [5] stood at 320. Moreover, the values for the GI50 in assay [6] and in assay [7] were 6.09 µM and 720 nM, respectively.

Turning to `CC[C@]1(O)C[C@H]2CN(CCc3c([nH]c4ccccc34)[C@@](C(=O)OC)(c3cc4c(cc3OC)N(C=O)[C@H]3[C@@](O)(C(=O)OC)[C@H](OC(C)=O)[C@]5(CC)C=CCN6CC[C@]43[C@@H]65)C2)C1` [VINCRISTINE], the GI50 in assay [6] amounted to 0.0029 µM; in assay [7], 6860 nM.

In the case of `CCC1=C(O)c2c(oc(-c3cc(OC)cc(OC)c3)cc2=O)C(CC)(CC)C1=O`, the EC50 worked out at 45.2 µM in assay [3] and 3270 nM in assay [4]. Besides, the “Ratio ED50” value in assay [5] was found to be 14.

With `CCC1=C(O)c2c(oc(-c3ccc(F)cc3)cc2=O)C(CC)(CC)C1=O`, the results for the EC50 in assay [3] and in assay [4] were 33 µM and 1850 nM, respectively. The “Ratio ED50” value in assay [5] stood at 18.
